This note sets out measurements from paper PMC5379986 (The Journal of Experimental Medicine, 2017).

Molecules are shown by their SMILES.

In one series the test system is primary microglia. Nature of the series: qPCR analysis of mRNA from primary microglia of LA-1-treated mice. It is filed as in vivo, mouse. The following applies: microglia from LA-1-treated mice, qPCR normalized to GAPDH, n = 5. The gist of the method: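 Mice received test compound i.p. daily for 10 d (500 µl of 50 µM; DMSO/PBS vehicle). Microglia were isolated from perfused, dissociated brains with CD45 microbeads and frozen immediately for RNA. cDNA diluted 1:20 was amplified with SYBR Green. Expression was calculated by ΔΔCt relative to GAPDH.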

A further series deals with CR3^kd cells. The series is described as follows: Cell-based Aβ degradation assay with LA-1 treatment in CR3 knockdown cells. The following applies: CR3 knockdown BV2 cells; Fig. 4 B. The gist of the method:
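CR3kd BV2 cells carried a stable CD11b-targeting shRNA lentivirus; controls carried empty vector. Lines were selected with 5 µg/ml puromycin and sorted for CD11b <80% of control. Cells were seeded at 250,000/well and attached overnight. Test compound or vehicle in serum-free DMEM was added 30 min before 1 µg/ml Aβ1-42. Timed samples went into 2× protease inhibitor. Total Aβ was measured by electrochemiluminescent ELISA (21D12 capture, 3D6 detection, Aβ1-40 standards).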

Series [1] has as its system acutely isolated microglia and PBMCs. Format: in vivo, mouse. The following applies: after 10 d of LA-1 injections; n = 5 mice per group; Fig. S2 I, J. The gist of the method:
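Mice received 500 µl of 50 µM test compound or DMSO vehicle in PBS i.p. daily for 10 d. Microglia were isolated from perfused, enzymatically dissociated brains with CD45 microbeads, and PBMCs by Ficoll. Cells were kept on ice, washed and Fc-blocked 15 min. They were then stained 30 min with labelled antibodies against CD162, CD62L, CD18, CD54, CD14, CD49d, CD11a and CD11b.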

For the next series, the system named is ISF Aβ. Format: in vivo, mouse. The settings on record: 4-h LA-1 infusion and 12-h washout; n = 2 mice; Fig. 5 D, E. In a few lines:
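A 38-kD cutoff microdialysis probe was placed in the left hippocampus (bregma −3.1, midline −2.5, 3.2 mm below dura, 12°). It was perfused at 1 µl/min with 0.15% BSA artificial CSF, pH 7.35. After 8 h baseline, test compound was reverse-dialysed at 100 µM. Fractions were collected every 60–90 min, and Aβ40 was measured by sandwich ELISA (mHJ2 capture, mHJ5.1 detection). Male mice were used.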

Series [2] can be described thus: Mass spectrometric analysis of LA-1 in brain and plasma. Format: in vivo, mouse. The settings on record: concluded from brain levels after single i.p. dose, perfused brains. In a few lines: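 Male C57BL/6 mice received 500 µl of 50 µM test compound i.p., three mice per time point, sampled from 5 min to 8 h. EDTA plasma and PBS-perfused hemibrains were collected; brain was homogenised in water. Extracts diluted in methanol/acetonitrile were analysed by C18 LC-MS/MS (isocratic 85% acetonitrile, MRM m/z 420.103→375.800 and 420.103→230.000). Levels were interpolated from spiked-matrix standard curves by cubic regression.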

The subject of series [3] is APP-overexpressing Chinese hamster ovary cells. Nature of the series: APP expression and processing after LA-1 treatment. It is filed as cell-based. The following applies: APP-overexpressing CHO cells, lysates and supernatants after 6 h; Fig. S2 A–F. In a few lines: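 Cells were APP-overexpressing CHO cells exposed to test compound in serum-free culture medium. Lysates and supernatants were harvested after 6 h.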

In the case of `O=C(O)c1ccc(-c2ccc(/C=C3\SC(=S)N(Cc4ccccc4)C3=O)o2)cc1` [LA-1, Leukadherin 1], the “tPA mRNA in microglia” value in the series on primary microglia (Fig. 4 E) was “significant increase”. The “MMP2 or MMP9 mRNA levels in microglia” value in the series with primary microglia (Fig. 4 F) is listed as “did not observe differences”. In addition, the “LA-1 effect on Aβ degradation in CR3^kd cells” value in the series on CR3^kd cells is reported as “absent”. The “Vascular adhesion markers on acutely isolated microglia and PBMCs” value in series [1] is given as “no changes”. The “Reversibility of ISF Aβ reduction after exchanging drug for perfusion buffer” value with ISF Aβ was “reversible”. Further, the BBB penetration result in series [2] is “demonstrating BBB penetration”. For the same molecule, the “APP expression and processing” value in series [3] was “did not change”.
